Test [1] in a line: Antioxidant activity of compound assessed as ferric reducing antioxidant power. It counts as functional. In outline:
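Modified FRAP assay. Reagent mixed from 300 mM acetate buffer pH 3.6, 10 mM TPTZ in 40 mM HCl, and 20 mM ferric chloride hexahydrate solution. Ascorbic acid and BHT served as references.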

Test [2] relates to Radical scavenging activity. As to the kind of experiment: Antioxidant activity of compound assessed as DPPH radical scavenging activity. It counts as functional. In a few lines: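 DPPH radical scavenging: compounds at five concentrations across a 0–25 range in methanol, mixed with 0.3 mM DPPH ethanol solution and left 30 min in the dark at room temperature. Absorbance read at 518 nm, with a compound-plus-methanol reading blank and a DPPH-plus-methanol negative control. % inhibition = [(A_B−A_A)/A_B]×100; IC50 calculated; ascorbic acid as reference.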

Another test deals with Cholinesterase (Equus caballus, UniProt P81908). In words: Inhibition of equine serum BuChE using acetylthiocholine iodide as substrate by Ellman's method.
Chain of Cholinesterase (P81908 whole entry): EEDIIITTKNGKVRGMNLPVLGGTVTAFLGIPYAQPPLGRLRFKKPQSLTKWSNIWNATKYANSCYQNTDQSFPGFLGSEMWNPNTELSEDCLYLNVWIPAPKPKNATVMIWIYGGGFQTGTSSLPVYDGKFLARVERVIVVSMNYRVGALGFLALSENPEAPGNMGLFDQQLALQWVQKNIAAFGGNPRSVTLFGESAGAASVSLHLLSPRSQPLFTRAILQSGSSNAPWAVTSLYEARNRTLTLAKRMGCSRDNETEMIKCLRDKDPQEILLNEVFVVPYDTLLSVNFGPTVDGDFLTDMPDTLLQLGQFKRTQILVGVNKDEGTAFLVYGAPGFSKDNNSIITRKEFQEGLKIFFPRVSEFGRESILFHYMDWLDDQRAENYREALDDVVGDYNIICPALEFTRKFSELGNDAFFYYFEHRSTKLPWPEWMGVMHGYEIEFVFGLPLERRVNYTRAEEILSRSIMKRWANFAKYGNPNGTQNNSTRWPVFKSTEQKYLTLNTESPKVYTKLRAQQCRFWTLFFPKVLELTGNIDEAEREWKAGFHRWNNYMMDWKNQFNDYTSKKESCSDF
The nature of test [3]: Selectivity ratio of IC50 for equine serum BuChE to IC50 for electric eel AChE. In a few lines: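 Ellman assay with electric eel AChE and equine serum BuChE, run by the same method. Compounds are diluted in 0.1 M phosphate buffer, pH 8.0, and preincubated 15 min at 25 °C. Substrate is acetylthiocholine iodide with DTNB, read as absorbance rate at 412 nm over 6 min. Five concentrations are tested in triplicate, with IC50 taken graphically. Ratio = IC50(BuChE)/IC50(AChE).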

In another test the target is Acetylcholinesterase (Electrophorus electricus, UniProt O42275). In words: Inhibition of electric eel AChE using acetylthiocholine iodide as substrate by Ellman's method.
Chain of Acetylcholinesterase (O42275 whole entry): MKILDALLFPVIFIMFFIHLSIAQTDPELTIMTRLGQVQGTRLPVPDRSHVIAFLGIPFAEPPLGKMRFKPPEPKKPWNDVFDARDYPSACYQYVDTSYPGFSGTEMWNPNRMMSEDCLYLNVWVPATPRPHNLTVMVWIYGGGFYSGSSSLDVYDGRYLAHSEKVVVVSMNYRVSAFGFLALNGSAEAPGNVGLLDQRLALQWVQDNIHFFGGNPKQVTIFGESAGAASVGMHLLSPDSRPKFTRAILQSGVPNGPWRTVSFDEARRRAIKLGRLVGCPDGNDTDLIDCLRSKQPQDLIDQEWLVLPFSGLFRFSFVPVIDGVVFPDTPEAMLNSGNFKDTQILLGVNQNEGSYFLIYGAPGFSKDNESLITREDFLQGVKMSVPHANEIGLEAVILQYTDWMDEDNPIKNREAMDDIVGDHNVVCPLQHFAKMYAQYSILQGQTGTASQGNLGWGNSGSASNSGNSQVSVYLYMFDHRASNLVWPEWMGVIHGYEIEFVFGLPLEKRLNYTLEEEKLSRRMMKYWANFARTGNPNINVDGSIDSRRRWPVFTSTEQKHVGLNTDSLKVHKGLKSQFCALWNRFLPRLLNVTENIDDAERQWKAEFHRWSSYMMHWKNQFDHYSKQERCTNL

Converted amounts (≈) assume the structure as drawn. Bounds are passed on as bounds.

Turning to `O=C(/C=C/c1cc[n+](Cc2ccccc2F)cc1)c1cc2cc(Br)ccc2oc1=O.[Cl-]`, the Activity in test [1] is less than 150. Further, the IC50 was greater than 25 µg/mL in test [2], 489 nM at Cholinesterase and 0.11 nM at Acetylcholinesterase. Further, the Ratio IC50 in test [3] was 4440.

Take `O=C(/C=C/c1cc[n+](Cc2ccc(F)cc2)cc1)c1cc2cc(Br)ccc2oc1=O.[Cl-]`: in test [1], the Activity is less than 150. The IC50 is greater than 25 µg/mL in test [2], 494 nM at Cholinesterase and 0.46 nM on Acetylcholinesterase. Besides, the Ratio IC50 in test [3] was 1070.

As to `O=C(/C=C/c1cc[n+](Cc2ccc(F)cc2)cc1)c1cc2ccccc2oc1=O.[Cl-]`, the Activity in test [1] is less than 150. For the same compound, the half-maximal inhibitory concentration (IC50) in test [2] is greater than 25 µg/mL; on Cholinesterase, 910 nM; against Acetylcholinesterase, 760 nM. The Ratio IC50 in test [3] was 1.2.

In the case of `COc1cccc2cc(C(=O)/C=C/c3cc[n+](Cc4ccccc4Cl)cc3)c(=O)oc12.[Cl-]`, in test [1], the Activity was less than 150. Further, the values for the IC50 (in test [2]; against Cholinesterase; at Acetylcholinesterase) were greater than 25 µg/mL, 125 nM and 0.46 nM, respectively. Moreover, the Ratio IC50 in test [3] amounted to 272.

Consider `COc1cccc2cc(C(=O)/C=C/c3cc[n+](Cc4cccc(C)c4)cc3)c(=O)oc12.[Cl-]`, for which the Activity in test [1] was less than 150. In addition, the IC50 in test [2] was greater than 25 µg/mL; against Cholinesterase it was 11200 nM; on Acetylcholinesterase it was 800 nM. In addition, the Ratio IC50 in test [3] was determined as 14.

Take `O=C(/C=C/c1cc[n+](Cc2ccccc2F)cc1)c1cc2ccccc2oc1=O.[Cl-]`: the Activity in test [1] is less than 150. Moreover, the figures for the half-inhibitory concentration (IC50) (in test [2]; on Cholinesterase; against Acetylcholinesterase) were greater than 25 µg/mL, 848 nM and 540 nM, respectively. Further, in test [3], the Ratio IC50 is 1.57.

Turning to `COc1cccc2cc(C(=O)/C=C/c3cc[n+](Cc4ccc(F)cc4)cc3)c(=O)oc12.[Cl-]`, in test [1], the Activity is less than 150. The figures for the IC50 (in test [2]; against Cholinesterase; against Acetylcholinesterase) were greater than 25 µg/mL, 931 nM and 472 nM, respectively. Moreover, in test [3], the Ratio IC50 turned out to be 1.97.

With `COc1cccc2cc(C(=O)/C=C/c3cc[n+](Cc4cccc(Cl)c4)cc3)c(=O)oc12.[Cl-]`, the Activity in test [1] was less than 150. The half-inhibitory concentration (IC50) was greater than 25 µg/mL in test [2], 560 nM against Cholinesterase and 86 nM against Acetylcholinesterase. Moreover, the Ratio IC50 in test [3] worked out at 6.5.

Take `O=C1O[C@H]([C@@H](O)CO)C(O)=C1O` [ASCORBIC ACID]: the Activity in test [1] was determined as 1890. The IC50 in test [2] stood at 3.6 µg/mL (≈ 20.4 µM).

For `COc1cccc2cc(C(=O)/C=C/c3cc[n+](Cc4ccc(Cl)c(Cl)c4)cc3)c(=O)oc12.[Cl-]`, the Activity in test [1] is less than 150. In addition, the values for the IC50 (in test [2]; against Cholinesterase; against Acetylcholinesterase) were greater than 25 µg/mL, 5790 nM and 440 nM, respectively. In addition, in test [3], the Ratio IC50 worked out at 13.6.

On to `COc1cccc2cc(C(=O)/C=C/c3cc[n+](Cc4ccccc4)cc3)c(=O)oc12.[Cl-]`, for which the Activity in test [1] was less than 150. Also, the IC50 in test [2] was greater than 25 µg/mL.

`COc1cccc2cc(C(=O)/C=C/c3cc[n+](Cc4cccc(C#N)c4)cc3)c(=O)oc12.[Br-]`: the Activity in test [1] was less than 150. For the same compound, the results for the IC50 (in test [2]; against Cholinesterase; at Acetylcholinesterase) were greater than 25 µg/mL, 1000 nM and 76 nM, respectively. Besides, the Ratio IC50 in test [3] is 13.1.

For the compound `COc1cccc2cc(C(=O)/C=C/c3cc[n+](Cc4cccc(Cl)c4Cl)cc3)c(=O)oc12.[Cl-]`, the Activity in test [1] was less than 150. The figures for the IC50 (in test [2]; against Cholinesterase; on Acetylcholinesterase) were greater than 25 µg/mL, 6800 nM and 120 nM, respectively. In test [3], the Ratio IC50 came to 57.

On to `COc1cccc2cc(C(=O)/C=C/c3cc[n+](Cc4ccccc4C)cc3)c(=O)oc12.[Cl-]`, for which the Activity in test [1] was less than 150. The values for the IC50 (in test [2]; against Cholinesterase; on Acetylcholinesterase) were greater than 25 µg/mL, 342 nM and 0.16 nM, respectively. Further, the Ratio IC50 in test [3] stood at 2140.

Regarding `COc1cccc2cc(C(=O)/C=C/c3cc[n+](Cc4ccccc4F)cc3)c(=O)oc12.[Br-]`, in test [1], the Activity was less than 150. Besides, the half-inhibitory concentration (IC50) is greater than 25 µg/mL in test [2], 329 nM on Cholinesterase and 26 nM against Acetylcholinesterase. Besides, in test [3], the Ratio IC50 was 12.6.

Consider `COc1ccc(C[n+]2ccc(/C=C/C(=O)c3cc4cccc(OC)c4oc3=O)cc2)cc1.[Cl-]`, for which, in test [1], the Activity is less than 150. Besides, the IC50 in test [2] was greater than 25 µg/mL; against Cholinesterase, 971 nM; on Acetylcholinesterase, 1470 nM. In addition, the Ratio IC50 in test [3] is 0.7.

In the case of `COc1cccc2cc(C(=O)/C=C/c3cc[n+](Cc4c(F)cccc4[N+](=O)[O-])cc3)c(=O)oc12.[Cl-]`, in test [1], the Activity is less than 150. The results for the 50% inhibitory concentration (IC50) (in test [2]; against Cholinesterase; on Acetylcholinesterase) were greater than 25 µg/mL, 685 nM and 330 nM, respectively. Moreover, the Ratio IC50 in test [3] stood at 2.1.

Consider `COc1cccc2cc(C(=O)/C=C/c3cc[n+](Cc4ccc(CCl)cc4)cc3)c(=O)oc12.[Cl-]`, for which, in test [1], the Activity was less than 150. Further, the IC50 was greater than 25 µg/mL in test [2], 15100 nM against Cholinesterase and 1600 nM at Acetylcholinesterase. In test [3], the Ratio IC50 came out at 9.4.

For `COc1cccc2cc(C(=O)/C=C/c3cc[n+](Cc4ccc(C)cc4)cc3)c(=O)oc12.[Cl-]`, the Activity in test [1] is less than 150. The IC50 is greater than 25 µg/mL in test [2], 27000 nM against Cholinesterase and 3650 nM against Acetylcholinesterase. In test [3], the Ratio IC50 was 7.4.

For the compound `COc1cccc2cc(C(=O)/C=C/c3cc[n+](Cc4cccc(F)c4)cc3)c(=O)oc12.[Cl-]`, the Activity in test [1] was less than 150. The 50% inhibitory concentration (IC50) in test [2] is greater than 25 µg/mL; against Cholinesterase, 2100 nM; at Acetylcholinesterase, 0.47 nM. For the same compound, the Ratio IC50 in test [3] amounted to 4470.
